Laboratory results from ChEMBL document CHEMBL3817744, “5'-Substituted Amiloride Derivatives as Allosteric Modulators Binding in the Sodium Ion Pocket of the Adenosine A2A Receptor” (J Med Chem, 2016).

Experiments:
[1] = tested on: Adenosine A2 receptor (Homo sapiens), P29275+P29274 [W246A]; experiment: Displacement of [3H]ZM-241,385 from human N-terminal FLAG-tagged adenosine A2A receptor W246A 6.48 mutant expressed in HEK293 cell membrane assessed as radioligand binding at 10 uM by microbeta scintillation counting method relative to control; assay type: cell membranes
Outline: (§1)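 Membranes from HEK293 cells stably expressing hA2AAR-WT (15 µg protein) or transiently expressing W246A mutant (4 µg; harvested 48 h post-transfection), ADA-treated. Incubated 2 h at 25 °C in 50 mM Tris-HCl pH 7.4 with 2.5 nM [3H]ZM-241,385 ± 10 µM test compound; filtration, scintillation counting. 100% = no compound; 0% = nonspecific (100 µM NECA for WT, 10 µM ZM-241,385 for mutant). Means of ≥3 independent assays in duplicate.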

Adenosine receptor A2a [2] = biological target: T1, Adenosine receptor A2a (Homo sapiens, UniProt P29274); experiment: Displacement of [3H]ZM-241,385 from human N-terminal FLAG-tagged adenosine A2A receptor expressed in HEK293 cell membrane assessed as radioligand binding at 10 uM by microbeta scintillation counting method relative to control; assay type: cell membranes; outline: as §1
T1 sequence (P29274 whole entry): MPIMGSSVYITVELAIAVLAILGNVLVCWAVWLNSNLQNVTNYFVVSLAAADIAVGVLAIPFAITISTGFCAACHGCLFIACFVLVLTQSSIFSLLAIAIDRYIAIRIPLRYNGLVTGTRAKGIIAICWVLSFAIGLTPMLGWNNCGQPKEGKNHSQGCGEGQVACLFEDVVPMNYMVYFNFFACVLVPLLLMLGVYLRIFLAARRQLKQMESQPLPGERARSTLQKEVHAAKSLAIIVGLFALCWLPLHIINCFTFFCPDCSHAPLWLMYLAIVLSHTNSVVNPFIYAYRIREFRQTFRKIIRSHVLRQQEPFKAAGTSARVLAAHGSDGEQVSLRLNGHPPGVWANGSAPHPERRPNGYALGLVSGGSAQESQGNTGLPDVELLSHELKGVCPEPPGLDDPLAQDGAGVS

Adenosine receptor A2a [3] = biological target: T1, Adenosine receptor A2a; experiment: Displacement of [3H]ZM-241,385 from human N-terminal FLAG-tagged adenosine A2A receptor expressed in HEK293 cell membrane assessed as decrease in radioligand residence time at 100 uM by microbeta scintillation counting method relative to control; assay type: cell membranes
Outline: (§2)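 Dissociation assay on HEK293 membranes (WT stable, 15 µg; W246A transient, 4 µg). Preequilibration with 2.5 nM [3H]ZM-241,385 for 1 h at 4 °C. Dissociation started with 100 µM NECA ± 100 µM compound (WT, times over 180 min) or 10 µM ZM-241,385 ± 10 µM compound (mutant, over 30 min). Filtration, scintillation counting. One-phase dissociation fit gave residence time versus control. ≥3 assays in duplicate.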

[4] = tested on: Adenosine A2 receptor (Homo sapiens), P29275+P29274 [W246A]; experiment: Displacement of [3H]ZM-241,385 from human N-terminal FLAG-tagged adenosine A2A receptor W246A 6.48 mutant expressed in HEK293 cell membrane assessed as decrease in radioligand residence time at 10 uM by microbeta scintillation counting method relative to control; assay type: cell membranes; outline: as §2
Adenosine receptor A2a [5] = biological target: T1, Adenosine receptor A2a; experiment: Displacement of [3H]ZM-241,385 from human N-terminal FLAG-tagged adenosine A2A receptor expressed in HEK293 cell membrane assessed as radioligand residence time at 100 uM by microbeta scintillation counting method; assay type: cell membranes; outline: as §2
Adenosine receptor A2a [6] = biological target: T1, Adenosine receptor A2a; experiment: Displacement of [3H]ZM-241,385 from human N-terminal FLAG-tagged adenosine A2A receptor expressed in HEK293 cell membrane by microbeta scintillation counting method; assay type: cell membranes
Outline: (§3)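 Competition binding to ADA-treated HEK293 membranes, WT receptor stably expressed (15 µg protein) or W246A mutant transiently expressed (4 µg). 2.5 nM [3H]ZM-241,385 with increasing compound concentrations, 2 h at 25 °C in 50 mM Tris-HCl pH 7.4. Filtration and scintillation counting. IC50 from a one-site fit. Nonspecific binding: 100 µM NECA (WT) or 10 µM ZM-241,385 (mutant). ≥3 independent assays in duplicate. Fold change = WT IC50 / mutant IC50.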

Adenosine A2 receptor = Adenosine A2 receptor (Homo sapiens, UniProt P29275+P29274, W246A); experiment: Displacement of [3H]ZM-241,385 from human N-terminal FLAG-tagged adenosine A2A receptor W246A 6.48 mutant expressed in HEK293 cell membrane by microbeta scintillation counting method; assay type: cell membranes; outline: as §3
HEK293 = experiment: Ratio of IC50 for human N-terminal FLAG-tagged adenosine A2A receptor expressed in HEK293 cell membrane to IC50 for human N-terminal FLAG-tagged adenosine A2A receptor W246A 6.48 mutant expressed in HEK293 cell membrane; assay type: cell-based; outline: as §3
[7] = tested on: Adenosine A2 receptor (Homo sapiens), P29275+P29274 [W246A]; experiment: Displacement of [3H]ZM-241,385 from human N-terminal FLAG-tagged adenosine A2A receptor W246A 6.48 mutant expressed in HEK293 cell membrane assessed as radioligand residence time at 10 uM by microbeta scintillation counting method; assay type: cell membranes; outline: as §2

Row | SMILES | Activity [1] | Activity (Adenosine receptor A2a [2]) | also measured
1 | N=C(N)NC(=O)c1nc(Cl)c(N2CCCCCC2)nc1N [N,N-HEXAMETHYLENEAMILORIDE] | 1.8% | 30% | fold change (FC) (Adenosine receptor A2a [3]): 2.2; fold change (FC) [4]: 1.9; TIME (Adenosine receptor A2a [5]): 0.467 h; IC50 (Adenosine receptor A2a [6]): 5.1 µM; IC50 (Adenosine A2 receptor): 0.27 µM; Ratio IC50 (HEK293): 19; TIME [7]: 0.0233 h
2 | N=C(N)NC(=O)c1nc(Cl)c(NCCc2nnn[nH]2)nc1N | 101% | 99% | 
3 | N=C(N)NC(=O)c1nc(Cl)c(N)nc1N | 11% | 71% | 
4 | NC(N)=NC(=O)c1nc(Cl)c(NCCc2ccc(OCc3ccccc3)cc2)nc1N | 4% | 75% | 
5 | N=C(N)NC(=O)c1nc(Cl)c(NCc2ccccc2)nc1N | 21% | 77% | 
6 | N=C(N)NC(=O)c1nc(Cl)c(NCCSCc2ccccc2)nc1N | 35% | 84% | 
7 | Cc1ccc(S(=O)(=O)NCCNc2nc(N)c(C(=O)NC(=N)N)nc2Cl)cc1 | 32% | 85% | 
8 | N=C(N)NC(=O)c1nc(Cl)c(NCc2cccnc2)nc1N | 46% | 71% | 
9 | N=C(N)NC(=O)c1nc(Cl)c(NCC(=O)O)nc1N | 111% | 88% | 
10 | N=C(N)NC(=O)c1nc(Cl)c(NCCc2ccccc2)nc1N | 1.1% | 54% | 
11 | Cl.NC(N)=NC(=O)c1nc(Cl)c(NCCc2ccc3c(c2)OCO3)nc1N | 1% | 35% | fold change (FC) [4]: 2.3; TIME (Adenosine receptor A2a [5]): 1.02 h; IC50 (Adenosine receptor A2a [6]): 5.6 µM; IC50 (Adenosine A2 receptor): 0.07 µM; Ratio IC50 (HEK293): 80; TIME [7]: 0.02 h
12 | NC(N)=NC(=O)c1nc(Cl)c(NC2Cc3ccccc3C2)nc1N | 6.6% | 68% | 
13 | N=C(N)NC(=O)c1nc(Cl)c(NCCS(=O)(=O)Cc2ccccc2)nc1N | 18% | 82% | 
14 | CCN(CC)CCNc1nc(N)c(C(=O)NC(=N)N)nc1Cl | 53% | 85% | 
15 | N=C(N)NC(=O)c1nc(Cl)c(NCCC(=O)O)nc1N | 70% | 96% | 
16 | N=C(N)NC(=O)c1nc(Cl)c(NCc2ccc(F)cc2)nc1N | 48% | 96% | 
17 | N=C(N)NC(=O)c1nc(Cl)c(NCc2ccncc2)nc1N | 73% | 87% | 
18 | N=C(N)NC(=O)c1nc(Cl)c(NCCNCc2ccccc2)nc1N | 65% | 90% | 
19 | CCOC(=O)CCNc1nc(N)c(C(=O)NC(=N)N)nc1Cl | 48% | 87% | 
20 | N#CCCNc1nc(N)c(C(=O)NC(=N)N)nc1Cl | 17% | 65% | 

Continued, in another order:

Row | Activity [1] | Activity (Adenosine receptor A2a [2]) | SMILES | also measured
21 | 2.1% | 50% | Cc1ccc(CCNc2nc(N)c(C(=O)N=C(N)N)nc2Cl)cc1 | 
22 | -0.4% | 31% | COc1ccc(CCNc2nc(N)c(C(=O)N=C(N)N)nc2Cl)cc1.Cl | fold change (FC) (Adenosine receptor A2a [3]): 1.5; fold change (FC) [4]: 1.3; TIME (Adenosine receptor A2a [5]): 0.733 h; IC50 (Adenosine receptor A2a [6]): 4.4 µM; IC50 (Adenosine A2 receptor): 0.12 µM; Ratio IC50 (HEK293): 37; TIME [7]: 0.0333 h
23 | 5.8% | 68% | NC(N)=NC(=O)c1nc(Cl)c(NCCc2ccc([N+](=O)[O-])cc2)nc1N | 
24 | 5.4% | 41% | COc1cccc(CCNc2nc(N)c(C(=O)N=C(N)N)nc2Cl)c1.Cl | fold change (FC) (Adenosine receptor A2a [3]): 1.5; fold change (FC) [4]: 3.4; TIME (Adenosine receptor A2a [5]): 0.7 h; IC50 (Adenosine receptor A2a [6]): 8.1 µM; IC50 (Adenosine A2 receptor): 0.25 µM; Ratio IC50 (HEK293): 32; TIME [7]: 0.0133 h
25 | 9% | 60% | NC(N)=NC(=O)c1nc(Cl)c(NCCCc2ccccc2)nc1N | 
26 | 11% | 82% | NC(N)=NC(=O)c1nc(Cl)c(NCCc2ccc(Cl)c(Cl)c2)nc1N | 
27 | 9.5% | 72% | NC(N)=NC(=O)c1nc(Cl)c(NCCc2ccc(O)cc2)nc1N | 
28 | 32% | 92% | NC(N)=NC(=O)c1nc(Cl)c(NCCc2ccc(Cl)cc2)nc1N | 
29 | 4.8% | 67% | NC(N)=NC(=O)c1nc(Cl)c(NCCc2ccc(Br)cc2)nc1N | 
30 | 5.2% | 63% | NC(N)=NC(=O)c1nc(Cl)c(NCCc2ccc(OC(F)(F)F)cc2)nc1N | 
31 | 1.8% | 51% | COc1ccc(CCNc2nc(N)c(C(=O)N=C(N)N)nc2Cl)cc1OC | 
32 | 2.2% | 43% | C=CCOc1ccc(CCNc2nc(N)c(C(=O)N=C(N)N)nc2Cl)cc1 | 
33 | 3.5% | 27% | CCOc1ccc(CCNc2nc(N)c(C(=O)N=C(N)N)nc2Cl)cc1.O=C(O)C(F)(F)F | fold change (FC) (Adenosine receptor A2a [3]): 1.5; fold change (FC) [4]: 2.1; TIME (Adenosine receptor A2a [5]): 0.667 h; IC50 (Adenosine receptor A2a [6]): 3.4 µM; IC50 (Adenosine A2 receptor): 0.05 µM; Ratio IC50 (HEK293): 76; TIME [7]: 0.0217 h
34 | 3.4% | 66% | CCCCOc1ccc(CCNc2nc(N)c(C(=O)N=C(N)N)nc2Cl)cc1 | 
